Laboratory results published in ChEMBL document CHEMBL3091272, “Caesalminaxins A-L, cassane diterpenoids from the seeds of Caesalpinia minax” (J Nat Prod, 2013).

Columns and labels:
Assay type in all cases: functional, cell-based
[1] = tested on: K562; test: Cytotoxicity against human K562 cells after 24 to 72 hrs by MTT assay
Summary of the method: (§1)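 Cells seeded at 5 × 10^4 cells/mL and held 24 h at 37 °C before the test compound was added as a DMSO solution at a range of concentrations. MTT staining was done after 24, 48 and 72 h. Absorbance was read at 490 nm against a negative control. IC50 was the concentration giving 50% cell death, taken from a plot of concentration versus % viability. Camptothecin served as positive control.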

[2] = tested on: HeLa; test: Cytotoxicity against human HeLa cells after 24 to 72 hrs by MTT assay; summary of the method: as §1
[3] = tested on: HepG2; test: Cytotoxicity against human HepG2 cells after 24 to 72 hrs by MTT assay; summary of the method: as §1
[4] = tested on: DU-145; test: Cytotoxicity against human DU145 cells after 24 to 72 hrs by MTT assay; summary of the method: as §1

Structure (SMILES) | IC50 [1] [µM] | IC50 [2] [µM] | IC50 [3] [µM] | IC50 [4] [µM]
CO[C@H]1C=C2[C@@](OC)(C[C@H]3[C@@H]([C@@H](OC(C)=O)[C@H](OC(C)=O)[C@@]4(O)C(C)(C)CC[C@H](OC(C)=O)[C@]34C)[C@]2(C)O)O1 | 9.2 | > 50 | 11.5 | > 50
CC[C@@]1(O)C(=O)OCc2c1cc1n(c2=O)Cc2cc3ccccc3nc2-1 [CAMPTOTHECIN] | 0.4 | 0.5 | 0.6 | 0.8
CC(=O)O[C@H]1[C@@H]2OC(=O)[C@@H]3c4ccoc4C[C@@H]([C@@H]23)[C@@]2(C)[C@@H](O)CCC(C)(C)[C@]12O | > 50 | > 50 | 8 | 12
CCO[C@]1(C)[C@@H]2[C@@H](OC(C)=O)[C@H](OC(C)=O)[C@@]3(O)C(C)(C)CC[C@H](OC(C)=O)[C@]3(C)[C@H]2C[C@]12C(=O)O[C@@H]1O[C@@H]12 | 9.9 | 12.1 | > 50 | 17.1
